Reference: ChEMBL document CHEMBL1156065, “Structure-activity relationship study on alpha1 adrenergic receptor antagonists from beer” (Bioorg Med Chem Lett, 2009)

Legend:
[1] = biological target: T1, Alpha-1A adrenergic receptor (Rattus norvegicus, UniProt P43140); experiment: Antagonist activity at rat alpha1A adrenoceptor assessed as inhibition of phenylephrine-induced contraction of caudal artery; format: functional, tissue-based
T1 sequence (P43140 whole entry): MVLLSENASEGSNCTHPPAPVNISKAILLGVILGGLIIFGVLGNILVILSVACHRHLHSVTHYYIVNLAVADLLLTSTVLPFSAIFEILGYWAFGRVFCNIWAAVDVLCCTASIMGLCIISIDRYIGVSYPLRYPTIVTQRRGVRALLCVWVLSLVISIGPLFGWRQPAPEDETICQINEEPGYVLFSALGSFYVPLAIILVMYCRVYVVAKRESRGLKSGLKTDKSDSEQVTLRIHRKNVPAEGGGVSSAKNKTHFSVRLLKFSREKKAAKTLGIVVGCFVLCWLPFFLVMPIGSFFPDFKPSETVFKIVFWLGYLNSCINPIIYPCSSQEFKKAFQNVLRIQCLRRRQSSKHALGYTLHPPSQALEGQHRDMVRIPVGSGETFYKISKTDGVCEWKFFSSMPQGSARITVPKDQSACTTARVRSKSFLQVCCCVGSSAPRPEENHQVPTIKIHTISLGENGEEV
Outline: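 Isometric tension at 1 g resting load, equilibrated 30 to 60 min with repeated washes. Contraction induced by submaximal phenylephrine. After the response stabilized, test sample was added at increasing concentrations, up to 15 min per concentration or until the response was stable.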

[2] = biological target: T1, Alpha-1A adrenergic receptor; experiment: Displacement of [3H]prazosin from rat salivary gland alpha1A adrenoceptor
Outline: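 Rat salivary gland homogenate incubated with test samples and 0.06 nM [3H]-prazosin at 22 °C for 60 min. Stopped by vacuum filtration through glass-fiber filters, washed with 50 mM Tris–HCl, counted by liquid scintillation. Nonspecific binding defined with phentolamine and subtracted from total binding. IC50 taken as the concentration inhibiting specific binding by 50%.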

IC50 [1] [µM]	IC50 [2] [µM]	SMILES
19.3	0.31	N=C(N)NCCCCNC(=O)/C=C/c1ccc2c(c1)[C@H](C(=O)NCCCCNC(=N)N)[C@@H](c1ccc(O)cc1)O2 [HORDATINE A]
> 100	57.6	N=C(N)NCCCCNC(=O)/C=C/c1ccc(O)cc1
42.2	2.16	COC(=O)[C@H]1c2cc(/C=C/C(=O)NCCCCNC(=N)N)ccc2O[C@@H]1c1ccc(O)cc1
17.7	2.44	N=C(N)NCCCCNC(=O)/C=C/c1ccc2c(c1)[C@@H](C(=O)NCCCCNC(=N)N)[C@@H](c1ccc(O)cc1)O2
4.9	0.42	N=C(N)NCCCCNC(=O)/C=C/c1ccc2c(c1)[C@H](C(=O)NCCCCNC(=N)N)[C@H](c1ccc(O)cc1)O2 [APERIDINE]
> 100	> 100	N=C(N)NCCCCNC(=O)[C@@H]1c2cc(/C=C/C(=O)O)ccc2O[C@H]1c1ccc(O)cc1
9.72	0.56	COC(=O)[C@@H]1c2cc(/C=C/C(=O)NCCCCNC(=N)N)ccc2O[C@H]1c1ccc(O)cc1
14.3	0.29	N=C(N)NCCCCNC(=O)/C=C/c1ccc2c(c1)[C@@H](C(=O)NCCCCNC(=N)N)[C@H](c1ccc(O)cc1)O2
> 100	> 100	N=C(N)NCCCCNC(=O)[C@H]1c2cc(/C=C/C(=O)O)ccc2O[C@@H]1c1ccc(O)cc1
